Our source for the Relative activation and IC50 values is ChEMBL document CHEMBL1138684, “Determinants of retinoid X receptor transcriptional antagonism” (J Med Chem, 2004).

Assay [1] concerns the target T1, Retinoic acid receptor alpha (Homo sapiens) (UniProt P10276).
T1 sequence (whole entry): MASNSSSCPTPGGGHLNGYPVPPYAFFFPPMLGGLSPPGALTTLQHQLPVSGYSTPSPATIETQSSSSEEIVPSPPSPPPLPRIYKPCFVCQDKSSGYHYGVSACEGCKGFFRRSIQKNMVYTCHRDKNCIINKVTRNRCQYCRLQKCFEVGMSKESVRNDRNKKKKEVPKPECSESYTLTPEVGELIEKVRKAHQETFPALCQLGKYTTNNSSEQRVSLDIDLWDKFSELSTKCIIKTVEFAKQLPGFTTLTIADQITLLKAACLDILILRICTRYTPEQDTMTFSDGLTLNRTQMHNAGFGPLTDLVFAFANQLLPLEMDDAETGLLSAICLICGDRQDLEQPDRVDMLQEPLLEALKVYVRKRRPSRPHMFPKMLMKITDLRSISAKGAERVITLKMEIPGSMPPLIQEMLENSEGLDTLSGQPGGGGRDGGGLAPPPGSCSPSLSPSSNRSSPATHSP
Description: Antagonism of retinoic acid receptor alpha activity induced by retinoic acid at 10e-5 M. The format is functional. In a few lines:
(§1)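 CV-1 cells kept in DMEM with 10% FCS and seeded 16-24 h before calcium precipitation cotransfection: RARα, β or γ vector (100 µg) with (TREpal)2-tk-CAT or CRBP-I-tk-CAT reporter (200 µg), plus β-gal vector. At 20 h, medium switched to 5% charcoal-stripped FCS. Cells got 1 × 10^-7 M trans-RA ± test agent for 24 h. CAT normalized to β-gal, as % of trans-RA alone.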

Assay [2] has as its target T2, Retinoic acid receptor gamma (Homo sapiens) (UniProt P13631).
T2 sequence (whole entry): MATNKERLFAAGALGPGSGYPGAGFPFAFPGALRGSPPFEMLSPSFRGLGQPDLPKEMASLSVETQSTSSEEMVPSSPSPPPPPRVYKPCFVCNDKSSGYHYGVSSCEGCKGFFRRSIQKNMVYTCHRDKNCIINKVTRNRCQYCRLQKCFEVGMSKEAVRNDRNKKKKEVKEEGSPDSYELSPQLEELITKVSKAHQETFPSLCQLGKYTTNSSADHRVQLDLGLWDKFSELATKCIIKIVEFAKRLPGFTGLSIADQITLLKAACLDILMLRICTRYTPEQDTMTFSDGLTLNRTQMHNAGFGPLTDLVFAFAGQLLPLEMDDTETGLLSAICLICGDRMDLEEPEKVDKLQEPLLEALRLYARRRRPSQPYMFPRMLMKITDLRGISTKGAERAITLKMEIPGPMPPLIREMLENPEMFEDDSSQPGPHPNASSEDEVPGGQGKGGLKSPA
Description: Antagonism of retinoic acid receptor gamma activity induced by retinoic acid at 10e-7 M. The format is functional. In a few lines:
as §1

In assay [3] the target is T1, Retinoic acid receptor alpha (Homo sapiens). Put plainly: Antagonism of retinoic acid receptor alpha activity induced by retinoic acid at 10e-7 M. Type of assay: functional. The method, boiled down: as §1
The target in assay [4] is T2, Retinoic acid receptor gamma (Homo sapiens). Description: Antagonism of retinoic acid receptor gamma activity induced by retinoic acid at 10e-5 M. Type of assay: functional. In a few lines: as §1
Assay [5] addresses T3, Retinoic acid receptor RXR-alpha (Homo sapiens) (UniProt P19793).
T3 sequence (whole entry): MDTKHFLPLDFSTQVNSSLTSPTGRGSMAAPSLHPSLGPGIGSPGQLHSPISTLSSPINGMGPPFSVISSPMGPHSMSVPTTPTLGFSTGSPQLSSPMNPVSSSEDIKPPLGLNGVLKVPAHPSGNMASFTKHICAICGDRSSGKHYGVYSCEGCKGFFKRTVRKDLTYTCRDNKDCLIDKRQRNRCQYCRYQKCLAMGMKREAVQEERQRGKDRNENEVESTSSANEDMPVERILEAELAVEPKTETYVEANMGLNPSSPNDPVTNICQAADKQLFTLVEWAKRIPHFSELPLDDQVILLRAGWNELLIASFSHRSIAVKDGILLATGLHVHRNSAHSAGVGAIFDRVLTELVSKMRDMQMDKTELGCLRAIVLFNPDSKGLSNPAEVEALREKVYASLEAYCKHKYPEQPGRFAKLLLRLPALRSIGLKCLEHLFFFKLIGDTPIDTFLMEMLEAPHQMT
Put plainly: Antagonism of retinoid X receptor alpha activity induced by retinoic acid […] at 10e-6 M. The format is functional. In a few lines: (§2)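 CV-1 cells in DMEM/10% FCS, cotransfected by calcium precipitation with RXRα vector (20 µg), CRBP-II-tk-CAT reporter (200 µg) and β-gal vector. At 20 h, medium changed to 5% charcoal-stripped FCS. Cells treated 24 h with 1 × 10^-7 M 9-cis-RA ± test agent. CAT activity normalized to β-gal, expressed relative to 9-cis-RA alone as 100%.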

The target of assay [6] is T4, Retinoic acid receptor beta (Homo sapiens) (UniProt P10826).
T4 sequence (whole entry): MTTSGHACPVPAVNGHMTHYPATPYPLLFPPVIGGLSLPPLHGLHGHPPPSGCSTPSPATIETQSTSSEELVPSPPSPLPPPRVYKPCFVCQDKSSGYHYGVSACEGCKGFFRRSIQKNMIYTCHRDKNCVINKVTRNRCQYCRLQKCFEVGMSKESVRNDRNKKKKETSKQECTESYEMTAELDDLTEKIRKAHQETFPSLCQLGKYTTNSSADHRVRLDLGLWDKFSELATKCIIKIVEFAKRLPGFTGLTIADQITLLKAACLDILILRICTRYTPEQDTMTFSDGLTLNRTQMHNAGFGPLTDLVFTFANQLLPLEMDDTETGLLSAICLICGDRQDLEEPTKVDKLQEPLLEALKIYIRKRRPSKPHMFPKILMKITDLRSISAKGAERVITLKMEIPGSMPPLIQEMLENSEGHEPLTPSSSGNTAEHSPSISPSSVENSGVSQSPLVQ
Description: Antagonism of retinoic acid receptor beta activity induced by retinoic acid at 10e-5 M. Type of assay: functional. The method, boiled down: as §1

In assay [7] the target is T4, Retinoic acid receptor beta (Homo sapiens). Description: Antagonism of retinoic acid receptor beta activity induced by retinoic acid at 10e-7 M. Type of assay: functional. The method, boiled down:
as §1

The target in assay [8] is T1, Retinoic acid receptor alpha (Homo sapiens). Put plainly: Antagonism of retinoic acid receptor alpha activity induced by retinoic acid at 10e-6 M. Type of assay: functional. In a few lines: as §1
Assay [9] addresses T2, Retinoic acid receptor gamma (Homo sapiens). Put plainly: Antagonism of retinoic acid receptor gamma activity induced by retinoic acid at 10e-6 M. Type of assay: functional. In a few lines:
as §1

Assay [10] deals with T3, Retinoic acid receptor RXR-alpha (Homo sapiens). Put plainly: Antagonism of retinoid X receptor alpha activity induced by retinoic acid […] at 10e-5 M. Type of assay: functional. The method, boiled down:
as §2

Assay [11] has the same target. Description: Antagonism of retinoid X receptor alpha activity induced by retinoic acid […] at 10e-7 M. Type of assay: functional. In a few lines:
as §2

The target in assay [12] is T4, Retinoic acid receptor beta (Homo sapiens). Put plainly: Antagonism of retinoic acid receptor beta activity induced by retinoic acid at 10e-6 M. Type of assay: functional. The method, boiled down:
as §1

The target in assay [13] is T5, Retinoic acid receptor RXR-alpha (Homo sapiens, UniProt P19793).
T5 sequence (P19793 whole entry): T3 sequence (whole entry)
Put plainly: Inhibition of [3H]9-cis-retinoic acid binding to human retinoid X receptor alpha ligand-binding domain expressed in Escherichia coli.

As for `C=C(c1ccc(C(=O)O)cc1)c1cc2c(cc1CCCC)C(C)(C)CCC2(C)C`, the Relative activation in assay [1] stood at 20%; in assay [2], 89%; in assay [3] it was 75%; in assay [4], 110%; in assay [5], 130%; in [6], 84%. Further, the Relative activation in [7] came to 94%; in assay [8] it was 30%; in assay [9] it was 94%; in assay [10], 150%; in assay [11] it was 114%; in assay [12], 102%.
As usually defined, the IC50 is the midpoint of a concentration-inhibition curve. Low readings indicate higher potency, high ones lower potency. For the compound `CCCOc1cc2c(cc1C(=C1CC1)c1ccc(C(=O)O)cc1)C(C)(C)CCC2(C)C`, in [13], the IC50 is 120 nM.
Still for that read-out and setting: next, `CCCOc1cc2c(cc1C(=C1CC1)c1ccc(C(=O)O)cn1)C(C)(C)CCC2(C)C`: 6 nM.
For `Cc1cc2c(cc1C(=C1CC1)c1ccc(C(=O)O)cc1)C(C)(C)CCC2(C)C`, in assay [13], the IC50 worked out at 21 nM.
In the case of `CCCCc1cc2c(cc1C(=C1CC1)c1ccc(C(=O)O)cc1)C(C)(C)CCC2(C)C`, the Relative activation was found to be 22% in [1]; 95% in assay [2]; 82% in assay [3]; 91% in [4]; 88% in assay [5]; 65% in assay [6]. Further, the Relative activation was 98% in [7]; 45% in assay [8]; 99% in assay [9]; 48% in [10]; 115% in [11]; 88% in [12]. Moreover, the IC50 in assay [13] is 500 nM.
Take `CCCCOc1cc2c(cc1C(=C1CC1)c1ccc(C(=O)O)cn1)C(C)(C)CCC2(C)C`: the IC50 in [13] came to 10 nM. This counts as double-digit nanomolar.
Same read-out and setting: next, `CCCCOc1cc2c(cc1C(=C1CC1)c1ccc(C(=O)O)cc1)C(C)(C)CCC2(C)C`: 270 nM.
